This is an account of results in PubChem BioAssay.

SMILES strings stand for the structures. Active and inactive are the calls of the source.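 Rule for the calls, unless noted: active = NADPH fluorescence slope more negative than the mean of all samples by about 3 SD, 99.7% confidence; inactive = the rest.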

The nature of assay [1]: inhibitors of TNFa-induced NFkB p65 translocation, primary screen, imaging, HUVEC, MLSMR starter and 10KST1 sets (AID 438;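 active = inhibition above 20% together with a positive visual image hit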;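 note: compound added about 3h40 before a 20 min TNFalpha stimulation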;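 for inhibition: signal is the nuclear over cytoplasmic p65 intensity ratio per well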). Particulars: HUVEC TNFa-induced p65 nuclear translocation; cell count: measured here: nuclei count (cytotoxicity indicator), at 2.08 µM; inhibition: at 2 µM, stronger effect = higher value, 0% TNFa-plus-vehicle, 100% no-TNFa wells.
The nature of assay [2]: inhibitors of mutant huntingtin aggregation, primary screen, imaging, exon1htt(103Q)mCFP cells, high-content imaging (AID 483;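 active = visual image review flags a hit and inhibition of aggregation exceeds 20%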;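 note: compound exposure lasted 3 days before fixation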;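 for nuclei count: percent of the per-plate median nuclei count of sample wells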). Particulars: exon1htt(103Q)mCFP cell line, aggregate imaging, at 2 µM; inhibition of aggregation: stronger effect = higher value; nuclei count: measured here: cell count, toxicity.
A short description of assay [3]: inhibitors of E-selectin induction by TNFa, primary screen, imaging, HUVEC, immunofluorescence, MLSMR starter and 10KST1 sets (AID 487;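 active = visually confirmed hit in the image check and inhibition above 20%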;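 for inhibition: signal is fraction of cell area covered by stained E-selectin grains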;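 for nuclei count: 100% = median nuclei count of all wells on the same plate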). The following applies: HUVEC TNFalpha-induced E-selectin immunofluorescence imaging, at 2 µM; inhibition: stronger effect = higher value; nuclei count: measured here: cell number, toxicity.
Assay [4] deals with Voltage-gated potassium channel subunit beta-2 (Rattus norvegicus) (UniProt P62483). The assay can be described thus: KvBeta enzyme negative modulators, primary screen, biochemical, NADPH fluorescence (AID 622;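 active = fluorescence slope higher than the sample average by over 3 SD, cut at about -0.22 in these data, passing the limit was not always enough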;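 note: slope of raw intensity against log time taken from 70 to 1610 s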). Particulars: recombinant KvBeta, 4-cyanobenzaldehyde reduction, at 10 µM, stronger effect = higher value.
Assay [5] shares this target. The assay can be described thus: KvBeta positive modulators, primary screen, biochemical, NADPH fluorescence (AID 623).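 Note: fluorescence intensity change per second fitted from 20 to 320 s.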 Particulars: Recombinant KvBeta, NADPH fluorescence decrease slope, 10 min; at 10 µM; stronger effect = lower value.
Assay [6] deals with Muscarinic acetylcholine receptor M4 (Homo sapiens) (UniProt P08173). The assay is described as follows: compounds altering M4/GIRK thallium flux, either direction, primary screen, M4 allosteric agonist project, cell-based, HEK293 M4/GIRK, BTC-AM (AID 625;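 active = fluorescence slope after compound addition differing from the mean of all tested samples at 99.7% confidence, mostly higher but some lower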;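 note: thallium influx through GIRK channels coupled to M4 in HEK293 cells with BTC-AM dye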). Particulars: at 10 µM, actives lie on both sides. The essentials: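 Material: M4/GIRK1/GIRK2 stable HEK293 cell line. Medium: pH 7.3 thallium assay buffer. Dosing: single compound concentration, 10 µM final. Schedule: 1 h dye loading, 2 min kinetic read. Measured by: kinetic fluorescence with BTC-AM dye. Read-out: post-addition slope, 15–24 s, of baseline-normalized fluorescence. Benchmarks: carbachol and DMSO controls.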

Assay [7] in a line: inhibitors of Sendai virus-induced IRF3 signaling, primary screen, TLR/RLR signaling modifier project, cell-based, Sendai virus stimulus, luciferase, 10K MLSCN set (AID 602276;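 active = inhibition at or above 50% at 10 µM; inactive = inhibition below 50%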;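 note: firefly luciferase from ISG56 promoter only with Renilla not read in this screen; 0% = Sendai virus plus DMSO and 100% = medium plus DMSO without virus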). Particulars: HEK293 RL24 IRF3 luciferase reporter, at 10 µM, stronger effect = higher value. Background: A reporter such as luciferase makes a cellular process visible.
The nature of assay [8]: inhibitors of poly I:C-induced TLR3 signaling, primary screen, cell-based, poly I:C stimulus, luciferase, 10K MLSCN set (AID 602277;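 active = inhibition of the reporter signal at or above 50%; inactive = inhibition below 50%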). The following applies: HEK293-TLR3 RL24 IRF3 luciferase reporter, at 10 µM, stronger effect = higher value.
The target of assay [9] is Alpha-2C adrenergic receptor (Homo sapiens) (UniProt P18825). The assay is described as follows: modulators of alpha2C/GIRK thallium flux, primary screen, cell-based, HEK293 alpha2C/GIRK1/2 (AID 624;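 active = fluorescence slope after compound addition differing from the mean of all screened samples at 99.7% confidence, in either direction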;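 note: slope of fluorescence ratio to pre-addition baseline per second over 15 to 24 s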). The following applies: thallium flux BTC fluorescence, at 10 µM, actives lie on both sides.
Assay [10] can be described thus: inhibitors of larval lipid processing in zebrafish, primary screen, whole organism, PED6 fluorescence, gall bladder and intestine (AID 686;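 active = a full or partial loss of lipid-probe fluorescence in the fish gall bladder, intestine or both, judged by eye; inactive = no fluorescence loss, or compound toxic to the fish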;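 note: larvae 5 to 7 days old with five fish per well; signal comes from phospholipase A2 cleavage of quenched PED6 carried via bile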). Particulars: Zebrafish larvae PED6 lipid processing, fluorescence scoring; screened at 20 µM (by protocol). The gist of the method: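 System: live zebrafish larvae aged 5-7 days, whole organism; measure: graded gall bladder and intestinal fluorescence inhibition per well; incubation: overnight exposure; reagent: ingested quenched lipid PED6 at 100 nM; signal: By-eye fluorescence microscopy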

Voltage-gated potassium channel subunit beta-2 (Rattus norvegicus), sequence (P62483 whole entry, looked up): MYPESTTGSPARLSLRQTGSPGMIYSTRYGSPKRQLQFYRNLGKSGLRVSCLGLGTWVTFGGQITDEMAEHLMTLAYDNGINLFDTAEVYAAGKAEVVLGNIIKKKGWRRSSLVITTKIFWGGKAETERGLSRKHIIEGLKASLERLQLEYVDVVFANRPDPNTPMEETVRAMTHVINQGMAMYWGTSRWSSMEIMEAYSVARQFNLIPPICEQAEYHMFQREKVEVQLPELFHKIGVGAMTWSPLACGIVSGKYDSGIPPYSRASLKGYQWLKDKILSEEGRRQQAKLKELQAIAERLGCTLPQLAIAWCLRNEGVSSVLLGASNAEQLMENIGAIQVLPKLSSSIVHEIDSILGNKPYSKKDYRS
Muscarinic acetylcholine receptor M4 (Homo sapiens), sequence (P08173 whole entry, looked up): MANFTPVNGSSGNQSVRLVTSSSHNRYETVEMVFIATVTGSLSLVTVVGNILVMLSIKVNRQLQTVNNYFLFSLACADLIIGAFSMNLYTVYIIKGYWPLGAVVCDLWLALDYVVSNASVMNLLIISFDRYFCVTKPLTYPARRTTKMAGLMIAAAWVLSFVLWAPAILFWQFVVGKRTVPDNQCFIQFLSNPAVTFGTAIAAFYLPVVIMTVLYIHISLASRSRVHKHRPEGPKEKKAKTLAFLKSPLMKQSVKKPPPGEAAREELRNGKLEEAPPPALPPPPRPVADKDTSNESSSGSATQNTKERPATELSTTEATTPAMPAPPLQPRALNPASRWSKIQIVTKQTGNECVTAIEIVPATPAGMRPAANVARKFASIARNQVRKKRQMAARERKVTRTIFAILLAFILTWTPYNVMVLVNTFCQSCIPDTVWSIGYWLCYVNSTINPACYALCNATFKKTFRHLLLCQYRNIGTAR
Alpha-2C adrenergic receptor (Homo sapiens), sequence (P18825 whole entry, looked up): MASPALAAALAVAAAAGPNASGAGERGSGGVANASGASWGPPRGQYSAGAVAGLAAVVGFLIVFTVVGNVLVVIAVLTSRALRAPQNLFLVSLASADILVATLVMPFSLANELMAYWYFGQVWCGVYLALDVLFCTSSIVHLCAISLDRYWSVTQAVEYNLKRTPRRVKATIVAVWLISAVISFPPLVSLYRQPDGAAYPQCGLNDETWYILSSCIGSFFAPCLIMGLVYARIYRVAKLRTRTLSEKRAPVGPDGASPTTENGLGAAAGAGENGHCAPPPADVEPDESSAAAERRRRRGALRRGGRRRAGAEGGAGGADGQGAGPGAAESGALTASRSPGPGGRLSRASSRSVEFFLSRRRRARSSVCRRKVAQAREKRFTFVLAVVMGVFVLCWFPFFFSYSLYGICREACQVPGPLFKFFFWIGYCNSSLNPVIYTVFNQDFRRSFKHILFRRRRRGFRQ

As to `CN1CC=C2C(C#N)=C(N)C(C#N)(C#N)C(c3cccc(Cl)c3Cl)C2C1` (configuration not stated), the cell count in [1] was 566. The inhibition (usually the drop in the measured response relative to a control, in per cent) was -8.5% (inactive) in assay [1], -13.9% (inactive) in assay [3], 8.89% (inactive) in [7] and 9.8% (inactive) in assay [8]. In addition, in [2], the inhibition of aggregation was -7.2% (inactive). Further, the nuclei count in assay [2] was 110%; in assay [3], 99.2%. Besides, the fluorescence slope in assay [4] was -0.399 (inactive); in [6], 0.00362 (inactive). In addition, the NADPH fluorescence slope in assay [5] is -0.000109 (inactive).
For the molecule `O=c1ccn(Cc2ccccc2Cl)cc1`, the cell count in [1] amounted to 440. The inhibition is 3% (inactive) in assay [1], 0.1% (inactive) in assay [3], 15.6% (inactive) in assay [7] and 14.2% (inactive) in [8]. For the same molecule, in [2], the inhibition of aggregation was 1.3% (inactive). Also, the nuclei count was 102% in [2] and 131% in assay [3]. Moreover, the fluorescence slope in [4] is -0.426 (inactive); in assay [6], 0.00507 (inactive). In [5], the NADPH fluorescence slope was -4e-05 (inactive).
Turning to `COc1cccc(NS(=O)(=O)c2cc(C)sc2C)c1`, in assay [1], the cell count came to 311. The inhibition in assay [1] is -5.7% (inactive); in assay [3] it was -57% (inactive); in assay [7], 3.14% (inactive); in assay [8], 24.9% (inactive). In addition, the inhibition of aggregation in assay [2] is 3.3% (inactive). Moreover, the nuclei count in assay [2] stood at 93%; in assay [3] it was 113%. The fluorescence slope in assay [4] is -0.467 (inactive); in assay [6], 0.00503 (inactive). Also, the NADPH fluorescence slope in assay [5] is -1.8e-05 (inactive).
Regarding `O=C(Nc1nc(-c2ccccc2)cs1)C1CCCO1` (configuration not stated), the cell count in assay [1] is 440. The inhibition was 9.4% (inactive) in assay [1], -12.1% (inactive) in [7] and 98.1% (active) in assay [8]. The inhibition of aggregation in assay [2] was -2.5% (inactive). Also, the nuclei count was 102% in [2] and 156% in [3]. Further, the fluorescence slope in assay [4] was -0.409 (inactive). Moreover, the NADPH fluorescence slope in [5] was -5.9e-05 (inactive). Moreover, the slope in [9] is 0.00563 (inactive). In [10], the call was inactive.
`COc1cccc(C(=O)Nc2ccc(NC(=O)C(C)(C)C)cn2)c1`: the cell count in [1] was 444. Besides, the results for the inhibition in [1], in [7] and in [8] were 9.8% (inactive), 36% (inactive) and 21.1% (inactive), respectively. For the same molecule, in [2], the inhibition of aggregation was -12.7% (inactive). Further, the nuclei count in [2] amounted to 120%; in assay [3], 135%. Also, the fluorescence slope was -0.571 (inactive) in [4] and 0.00623 (inactive) in [6]. Besides, the NADPH fluorescence slope in assay [5] is -9.6e-06 (inactive).
`Cc1cc(NC(=O)c2ccc(Cl)cc2)no1`: the cell count in assay [1] stood at 206. Besides, the inhibition in [1] was 0.8% (inactive); in [3], -58.4% (inactive); in [7] it was -41.1% (inactive); in assay [8], -168% (inactive). Further, the inhibition of aggregation in assay [2] is 41.9% (active). Also, the nuclei count was 92% in assay [2] and 83.6% in assay [3]. The fluorescence slope in assay [4] is -0.561 (inactive); in assay [6] it was 0.00496 (inactive). Further, the NADPH fluorescence slope in [5] was 1.1e-05 (inactive).
Consider `Cn1nc(C(=O)Nc2cccc(C(F)(F)F)c2)ccc1=O`, for which, in [1], the cell count came to 357. Also, the inhibition was 9.9% (inactive) in assay [1], -46.7% (inactive) in assay [3], 5.35% (inactive) in assay [7] and -5.97% (inactive) in [8]. Also, the inhibition of aggregation in assay [2] is -1.2% (inactive). For the same molecule, the nuclei count in assay [2] was determined as 100%; in [3], 104%. The fluorescence slope was -0.576 (inactive) in assay [4] and 0.00652 (inactive) in assay [6]. Moreover, the NADPH fluorescence slope in [5] was 4e-05 (inactive).
For the molecule `CC(=O)N1CCC2(CC1)CC(=O)c1cc(OCC(=O)NCc3ccc(C)cc3)ccc1O2`, in assay [1], the cell count was found to be 314. The inhibition is -4.7% (inactive) in [1], -5% (inactive) in assay [3], 6.64% (inactive) in assay [7] and 5.97% (inactive) in [8]. Moreover, the inhibition of aggregation in assay [2] is 2.5% (inactive). Moreover, the nuclei count is 78.3% in assay [2] and 119% in [3]. For the same molecule, the fluorescence slope is -0.0682 (inactive) in assay [4] and 0.00521 (inactive) in assay [6]. Besides, in assay [5], the NADPH fluorescence slope is -3.2e-06 (inactive).
